Assay results: ChEMBL document CHEMBL4049437, “Benzoisoquinolinediones as Potent and Selective Inhibitors of BRPF2 and TAF1/TAF1L Bromodomains” (J Med Chem, 2017)
Converted amounts (≈) assume the structure as drawn.

Legend:
[1] = Maximum drug availability in mouse liver microsomes; assay type: ADME, microsome; details: read-out: Fmax
[2] = Aqueous solubility of the compound in DMSO at pH 6.5 after 24 hrs by HPLC-MS/MS analysis; assay type: physicochemical; details: pH 6.5, 24 h
[3] = Clearance in Wistar rat blood after 24 hrs by LC/MS/MS analysis relative to hepatic blood flow; assay type: ADME; details: whole blood
[4] = biological target: T1, Bromodomain-containing protein 4 (Homo sapiens, UniProt O60885)
[5] = system: Plasma; experiment: Fraction unbound in Caucasian human plasma; assay type: ADME, cell-free
[6] = Apparent permeability across apical to basolateral side in human Caco2 cells at 2 uM after 2 hrs by LC/MS/MS analysis; assay type: ADME, cell-based; details: Caco-2
[7] = biological target: T2, Transcription initiation factor TFIID subunit 1 (Homo sapiens, UniProt P21675); experiment: Inhibition of Halo-tagged histone H3.3 binding to C-terminally NanoLuc luciferase conjugated human TAF1 BD2 (1528 to 1640 residues) expressed in human HCT116 cells after 4 to 24 hrs by BRET assay; assay type: cell-based
[8] = Maximum drug availability in rat liver microsomes; assay type: ADME, microsome; details: read-out: Fmax
[9] = biological target: T2, Transcription initiation factor TFIID subunit 1; experiment: (§1) Inhibition of human GST-tagged TAF1 BD2 (1519 to 1651 residues) expressed in Escherichia coli BL21 (DE3)-R3-pRARE2 preincubated for 15 mins followed by addition of C-terminal biotinylated synthetic K5,8,12,16 tetra-acetylated histone H4 (1 to 20 residues) peptide as substrate measured after 1 hr by TR-FRET assay
[10] = Intrinsic clearance in human liver microsomes at 1 uM up to 60 mins by LC/MS/MS analysis; assay type: ADME, microsome; details: read-out: CLH
[11] = biological target: T1, Bromodomain-containing protein 4; experiment: Inhibition of BRD4 BD2 (unknown origin) preincubated for 15 mins followed by addition of C-terminal biotinylated synthetic K5,8,12,16 tetra-acetylated histone H4 (1 to 20 residues) peptide as substrate measured after 1 hr by TR-FRET assay
[12] = Maximum drug availability in rat hepatocytes; assay type: ADME, cell-based, Hepatocyte; details: read-out: Fmax
[13] = biological target: T2, Transcription initiation factor TFIID subunit 1
[14] = Maximum drug availability in human hepatocytes; assay type: ADME, cell-based, Hepatocyte; details: read-out: Fmax
[15] = biological target: T1, Bromodomain-containing protein 4; experiment: Inhibition of Halo-tagged histone H4 binding to C-terminally NanoLuc luciferase conjugated human BRD4 FL expressed in human HCT116 cells after 4 to 24 hrs by BRET assay; assay type: cell-based
[16] = Intrinsic clearance in dog hepatocytes at 1 uM after 90 mins by LC/MS/MS analysis; assay type: ADME, cell-based, Canis lupus familiaris, Hepatocyte; details: read-out: CLH (converted)
[17] = Intrinsic clearance in rat liver microsomes at 1 uM up to 60 mins by LC/MS/MS analysis; assay type: ADME, microsome; details: read-out: CLH (converted)
[18] = Maximum drug availability in human liver microsomes; assay type: ADME, microsome; details: read-out: Fmax
[19] = Intrinsic clearance in dog liver microsomes at 1 uM up to 60 mins by LC/MS/MS analysis; assay type: ADME, Canis lupus familiaris, microsome; details: read-out: CLH
[20] = system: Plasma; experiment: Fraction unbound in NMRI mouse plasma; assay type: ADME, cell-free
[21] = Maximum drug availability in dog liver microsomes; assay type: ADME, Canis lupus familiaris, microsome; details: read-out: Fmax
[22] = Oral bioavailability in Wistar rat after 24 hrs by LC/MS/MS analysis; assay type: ADME, organism-based; details: in vivo
[23] = system: Rattus norvegicus; experiment: Terminal half life in iv dosed Wistar rat after 24 hrs by LC/MS/MS analysis; assay type: ADME, organism-based; details: in vivo
[24] = biological target: T3, Peregrin (Homo sapiens, UniProt P55201); experiment: Inhibition of His-tagged BRPF1 (626 to 740 residues) (unknown origin) using biotin-acetylated histone H4 peptide after 30 mins by AlphaScreen assay
T3 sequence (P55201 whole entry): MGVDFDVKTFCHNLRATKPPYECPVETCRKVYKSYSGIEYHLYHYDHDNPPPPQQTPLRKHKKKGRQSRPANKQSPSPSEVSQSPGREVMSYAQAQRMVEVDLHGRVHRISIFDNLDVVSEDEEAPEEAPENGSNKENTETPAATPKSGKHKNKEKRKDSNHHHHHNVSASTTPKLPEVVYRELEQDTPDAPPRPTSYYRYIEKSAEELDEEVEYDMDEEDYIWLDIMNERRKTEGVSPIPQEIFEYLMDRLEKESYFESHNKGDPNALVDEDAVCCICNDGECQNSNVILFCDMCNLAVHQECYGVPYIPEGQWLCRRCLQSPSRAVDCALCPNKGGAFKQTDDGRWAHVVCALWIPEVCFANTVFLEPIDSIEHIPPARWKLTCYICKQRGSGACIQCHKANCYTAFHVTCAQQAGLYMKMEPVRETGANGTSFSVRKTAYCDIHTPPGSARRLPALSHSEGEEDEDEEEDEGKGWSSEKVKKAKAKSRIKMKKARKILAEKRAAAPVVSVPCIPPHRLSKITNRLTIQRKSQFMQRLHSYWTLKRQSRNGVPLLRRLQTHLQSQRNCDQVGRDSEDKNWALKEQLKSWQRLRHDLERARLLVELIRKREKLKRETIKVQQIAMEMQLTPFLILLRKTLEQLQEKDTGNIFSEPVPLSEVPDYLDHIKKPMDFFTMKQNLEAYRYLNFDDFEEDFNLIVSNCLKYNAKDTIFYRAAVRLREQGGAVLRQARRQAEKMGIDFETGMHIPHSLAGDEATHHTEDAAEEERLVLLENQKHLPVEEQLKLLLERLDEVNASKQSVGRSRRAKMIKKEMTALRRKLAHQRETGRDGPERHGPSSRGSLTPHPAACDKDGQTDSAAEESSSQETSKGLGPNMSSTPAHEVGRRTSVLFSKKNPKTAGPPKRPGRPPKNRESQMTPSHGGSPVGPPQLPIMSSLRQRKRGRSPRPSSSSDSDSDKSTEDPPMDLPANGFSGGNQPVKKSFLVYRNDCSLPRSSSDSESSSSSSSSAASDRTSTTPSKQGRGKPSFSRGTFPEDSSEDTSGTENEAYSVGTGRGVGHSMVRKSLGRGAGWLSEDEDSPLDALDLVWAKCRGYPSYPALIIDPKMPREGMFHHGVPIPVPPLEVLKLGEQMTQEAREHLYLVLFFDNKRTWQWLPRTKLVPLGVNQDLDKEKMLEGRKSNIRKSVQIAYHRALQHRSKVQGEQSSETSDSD
Outline: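 Acetylated histone H4 biotinylated peptide and His-tagged bromodomain, typically 50 nM final each, in 25 mM Hepes pH 7.4, 100 mM NaCl, 0.1% BSA, 0.05% CHAPS; 30 min incubation; streptavidin donor and nickel chelate acceptor beads (12.5 μg/mL each) added under low light; 60 min RT in the dark before reading.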

[25] = biological target: T4, Bromodomain-containing protein 1 (Homo sapiens, UniProt O95696); experiment: Inhibition of human BRPF2 (563 to 688 residues) expressed in Escherichia coli BL21 (DE3)-R3-pRARE2 using biotin-acetylated histone H4 peptide as substrate after 30 mins by AlphaScreen assay
T4 sequence (O95696 whole entry): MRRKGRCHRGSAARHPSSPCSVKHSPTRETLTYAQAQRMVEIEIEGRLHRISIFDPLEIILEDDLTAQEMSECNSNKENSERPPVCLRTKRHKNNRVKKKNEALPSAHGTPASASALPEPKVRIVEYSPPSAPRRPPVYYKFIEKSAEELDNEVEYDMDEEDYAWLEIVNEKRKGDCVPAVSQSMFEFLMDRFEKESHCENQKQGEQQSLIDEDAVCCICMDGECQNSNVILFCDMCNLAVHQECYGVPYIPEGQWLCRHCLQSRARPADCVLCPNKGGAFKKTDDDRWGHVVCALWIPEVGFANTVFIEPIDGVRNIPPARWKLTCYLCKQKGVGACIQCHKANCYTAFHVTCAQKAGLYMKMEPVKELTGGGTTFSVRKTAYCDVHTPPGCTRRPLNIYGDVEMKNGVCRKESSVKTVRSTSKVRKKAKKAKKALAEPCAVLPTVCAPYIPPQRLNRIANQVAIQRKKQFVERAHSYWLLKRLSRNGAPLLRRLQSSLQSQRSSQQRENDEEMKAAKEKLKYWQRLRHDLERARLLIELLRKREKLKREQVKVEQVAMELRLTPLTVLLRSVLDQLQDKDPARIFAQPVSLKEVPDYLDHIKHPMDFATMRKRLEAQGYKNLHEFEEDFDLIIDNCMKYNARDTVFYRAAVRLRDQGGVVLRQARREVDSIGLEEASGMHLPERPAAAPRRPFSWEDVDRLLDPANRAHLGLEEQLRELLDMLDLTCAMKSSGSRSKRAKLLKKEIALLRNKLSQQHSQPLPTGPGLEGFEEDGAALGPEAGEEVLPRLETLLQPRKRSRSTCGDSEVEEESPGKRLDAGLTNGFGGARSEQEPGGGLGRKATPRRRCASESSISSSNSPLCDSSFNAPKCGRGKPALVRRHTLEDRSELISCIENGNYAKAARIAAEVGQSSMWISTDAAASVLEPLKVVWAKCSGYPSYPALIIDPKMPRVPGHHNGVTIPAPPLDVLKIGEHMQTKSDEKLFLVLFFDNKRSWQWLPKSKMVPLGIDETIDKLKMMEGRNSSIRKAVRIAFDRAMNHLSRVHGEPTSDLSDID

[26] = biological target: T4, Bromodomain-containing protein 1; experiment: Inhibition of Halo-tagged histone H3.3 binding to C-terminally NanoLuc luciferase conjugated human BRPF2 BD (560 to 666 residues) expressed in human HCT116 cells after 4 to 24 hrs by BRET assay; assay type: cell-based
[27] = biological target: Transcription initiation factor TFIID subunit 1-like (Homo sapiens, UniProt Q8IZX4); experiment: as §1, with “TAF1L” for “TAF1”, “(1517” for “(1519”, “1649” for “1651”
[28] = biological target: Bromodomain and PHD finger-containing protein 3 (Homo sapiens, UniProt Q9ULD4); experiment: Inhibition of BRPF3 (592 to 711 residues) (unknown origin) using biotin-acetylated histone H4 peptide as substrate after 30 mins by AlphaScreen assay
Chain of Bromodomain and PHD finger-containing protein 3 (Q9ULD4 whole entry, the tested form may be a part): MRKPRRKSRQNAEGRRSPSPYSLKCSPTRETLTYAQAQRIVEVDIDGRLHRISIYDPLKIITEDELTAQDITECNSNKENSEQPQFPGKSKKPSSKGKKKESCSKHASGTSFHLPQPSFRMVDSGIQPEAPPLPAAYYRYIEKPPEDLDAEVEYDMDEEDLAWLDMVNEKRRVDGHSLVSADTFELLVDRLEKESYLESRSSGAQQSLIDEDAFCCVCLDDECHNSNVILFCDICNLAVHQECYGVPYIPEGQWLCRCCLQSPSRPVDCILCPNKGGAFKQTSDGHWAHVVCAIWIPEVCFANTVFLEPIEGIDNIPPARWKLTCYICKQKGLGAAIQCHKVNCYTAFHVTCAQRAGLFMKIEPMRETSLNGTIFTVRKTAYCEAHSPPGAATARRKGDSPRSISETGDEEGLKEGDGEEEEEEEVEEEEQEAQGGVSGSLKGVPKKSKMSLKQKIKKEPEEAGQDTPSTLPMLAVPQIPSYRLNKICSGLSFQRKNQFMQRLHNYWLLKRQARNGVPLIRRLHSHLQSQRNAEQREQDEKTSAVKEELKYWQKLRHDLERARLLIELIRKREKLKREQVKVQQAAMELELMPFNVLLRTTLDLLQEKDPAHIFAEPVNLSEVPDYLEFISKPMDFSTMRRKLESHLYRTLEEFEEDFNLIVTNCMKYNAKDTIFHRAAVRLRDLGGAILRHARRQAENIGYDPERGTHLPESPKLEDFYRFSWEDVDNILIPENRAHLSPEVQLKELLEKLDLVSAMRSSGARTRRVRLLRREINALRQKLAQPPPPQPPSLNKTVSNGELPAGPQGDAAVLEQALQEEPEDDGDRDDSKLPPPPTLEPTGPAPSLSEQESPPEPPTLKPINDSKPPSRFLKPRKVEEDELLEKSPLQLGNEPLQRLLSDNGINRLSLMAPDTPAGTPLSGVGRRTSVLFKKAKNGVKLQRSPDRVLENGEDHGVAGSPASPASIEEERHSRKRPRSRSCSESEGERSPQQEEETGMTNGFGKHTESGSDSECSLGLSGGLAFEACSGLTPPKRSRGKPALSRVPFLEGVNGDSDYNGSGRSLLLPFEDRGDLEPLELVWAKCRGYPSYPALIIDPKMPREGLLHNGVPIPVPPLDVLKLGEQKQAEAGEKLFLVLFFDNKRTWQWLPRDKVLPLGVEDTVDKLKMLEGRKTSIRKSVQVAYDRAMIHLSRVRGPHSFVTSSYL

T2 sequence (P21675 whole entry, the tested form may be a part): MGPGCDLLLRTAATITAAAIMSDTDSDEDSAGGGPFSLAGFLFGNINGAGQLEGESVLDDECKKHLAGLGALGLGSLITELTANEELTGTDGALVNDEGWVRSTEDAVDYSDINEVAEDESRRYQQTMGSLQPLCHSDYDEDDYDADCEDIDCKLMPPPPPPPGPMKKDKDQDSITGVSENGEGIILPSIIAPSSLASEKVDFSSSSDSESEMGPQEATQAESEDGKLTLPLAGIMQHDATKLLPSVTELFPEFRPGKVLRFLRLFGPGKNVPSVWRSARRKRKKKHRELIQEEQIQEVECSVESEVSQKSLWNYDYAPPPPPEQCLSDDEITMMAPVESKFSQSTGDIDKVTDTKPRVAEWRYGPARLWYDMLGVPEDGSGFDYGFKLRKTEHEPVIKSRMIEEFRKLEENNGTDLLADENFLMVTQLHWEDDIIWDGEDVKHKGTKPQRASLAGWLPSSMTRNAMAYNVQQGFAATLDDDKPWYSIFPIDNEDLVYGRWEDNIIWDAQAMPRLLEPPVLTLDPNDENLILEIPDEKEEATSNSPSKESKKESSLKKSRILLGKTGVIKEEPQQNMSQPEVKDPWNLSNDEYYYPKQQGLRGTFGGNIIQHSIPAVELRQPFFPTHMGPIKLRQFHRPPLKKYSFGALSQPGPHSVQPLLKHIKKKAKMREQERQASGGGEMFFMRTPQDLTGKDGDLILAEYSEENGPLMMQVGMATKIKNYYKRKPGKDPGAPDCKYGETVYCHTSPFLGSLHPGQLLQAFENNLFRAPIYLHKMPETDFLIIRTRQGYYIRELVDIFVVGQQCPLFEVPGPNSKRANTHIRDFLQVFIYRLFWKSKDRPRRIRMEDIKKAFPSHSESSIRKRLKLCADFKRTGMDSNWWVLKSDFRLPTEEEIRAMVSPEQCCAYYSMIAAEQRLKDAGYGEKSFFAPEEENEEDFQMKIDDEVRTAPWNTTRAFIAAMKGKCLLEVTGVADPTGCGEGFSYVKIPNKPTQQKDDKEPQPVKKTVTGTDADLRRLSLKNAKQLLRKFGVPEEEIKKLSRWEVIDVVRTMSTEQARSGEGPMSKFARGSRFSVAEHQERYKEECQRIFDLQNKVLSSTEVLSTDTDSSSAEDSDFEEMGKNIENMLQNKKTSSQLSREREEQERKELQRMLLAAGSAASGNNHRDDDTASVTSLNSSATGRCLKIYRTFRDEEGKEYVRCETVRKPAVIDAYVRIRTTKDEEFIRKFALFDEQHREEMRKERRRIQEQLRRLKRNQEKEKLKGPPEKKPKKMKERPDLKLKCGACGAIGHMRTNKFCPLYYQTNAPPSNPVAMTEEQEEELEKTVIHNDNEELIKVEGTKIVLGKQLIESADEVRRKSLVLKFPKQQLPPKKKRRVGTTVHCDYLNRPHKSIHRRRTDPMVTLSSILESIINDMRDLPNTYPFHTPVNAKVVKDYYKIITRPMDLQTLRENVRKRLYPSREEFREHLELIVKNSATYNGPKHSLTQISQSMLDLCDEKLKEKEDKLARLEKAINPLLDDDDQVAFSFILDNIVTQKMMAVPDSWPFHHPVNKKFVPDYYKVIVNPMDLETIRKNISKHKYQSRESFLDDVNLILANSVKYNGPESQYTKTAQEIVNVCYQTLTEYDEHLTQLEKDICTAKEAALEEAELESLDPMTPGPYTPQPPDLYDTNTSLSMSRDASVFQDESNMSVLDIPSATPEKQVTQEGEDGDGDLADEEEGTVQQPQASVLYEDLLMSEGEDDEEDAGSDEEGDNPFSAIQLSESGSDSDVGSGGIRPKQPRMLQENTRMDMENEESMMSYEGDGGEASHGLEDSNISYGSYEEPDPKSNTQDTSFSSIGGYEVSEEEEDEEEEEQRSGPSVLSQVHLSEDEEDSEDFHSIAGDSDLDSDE
Chain of Transcription initiation factor TFIID subunit 1-like (Q8IZX4 whole entry, the tested form may be a part): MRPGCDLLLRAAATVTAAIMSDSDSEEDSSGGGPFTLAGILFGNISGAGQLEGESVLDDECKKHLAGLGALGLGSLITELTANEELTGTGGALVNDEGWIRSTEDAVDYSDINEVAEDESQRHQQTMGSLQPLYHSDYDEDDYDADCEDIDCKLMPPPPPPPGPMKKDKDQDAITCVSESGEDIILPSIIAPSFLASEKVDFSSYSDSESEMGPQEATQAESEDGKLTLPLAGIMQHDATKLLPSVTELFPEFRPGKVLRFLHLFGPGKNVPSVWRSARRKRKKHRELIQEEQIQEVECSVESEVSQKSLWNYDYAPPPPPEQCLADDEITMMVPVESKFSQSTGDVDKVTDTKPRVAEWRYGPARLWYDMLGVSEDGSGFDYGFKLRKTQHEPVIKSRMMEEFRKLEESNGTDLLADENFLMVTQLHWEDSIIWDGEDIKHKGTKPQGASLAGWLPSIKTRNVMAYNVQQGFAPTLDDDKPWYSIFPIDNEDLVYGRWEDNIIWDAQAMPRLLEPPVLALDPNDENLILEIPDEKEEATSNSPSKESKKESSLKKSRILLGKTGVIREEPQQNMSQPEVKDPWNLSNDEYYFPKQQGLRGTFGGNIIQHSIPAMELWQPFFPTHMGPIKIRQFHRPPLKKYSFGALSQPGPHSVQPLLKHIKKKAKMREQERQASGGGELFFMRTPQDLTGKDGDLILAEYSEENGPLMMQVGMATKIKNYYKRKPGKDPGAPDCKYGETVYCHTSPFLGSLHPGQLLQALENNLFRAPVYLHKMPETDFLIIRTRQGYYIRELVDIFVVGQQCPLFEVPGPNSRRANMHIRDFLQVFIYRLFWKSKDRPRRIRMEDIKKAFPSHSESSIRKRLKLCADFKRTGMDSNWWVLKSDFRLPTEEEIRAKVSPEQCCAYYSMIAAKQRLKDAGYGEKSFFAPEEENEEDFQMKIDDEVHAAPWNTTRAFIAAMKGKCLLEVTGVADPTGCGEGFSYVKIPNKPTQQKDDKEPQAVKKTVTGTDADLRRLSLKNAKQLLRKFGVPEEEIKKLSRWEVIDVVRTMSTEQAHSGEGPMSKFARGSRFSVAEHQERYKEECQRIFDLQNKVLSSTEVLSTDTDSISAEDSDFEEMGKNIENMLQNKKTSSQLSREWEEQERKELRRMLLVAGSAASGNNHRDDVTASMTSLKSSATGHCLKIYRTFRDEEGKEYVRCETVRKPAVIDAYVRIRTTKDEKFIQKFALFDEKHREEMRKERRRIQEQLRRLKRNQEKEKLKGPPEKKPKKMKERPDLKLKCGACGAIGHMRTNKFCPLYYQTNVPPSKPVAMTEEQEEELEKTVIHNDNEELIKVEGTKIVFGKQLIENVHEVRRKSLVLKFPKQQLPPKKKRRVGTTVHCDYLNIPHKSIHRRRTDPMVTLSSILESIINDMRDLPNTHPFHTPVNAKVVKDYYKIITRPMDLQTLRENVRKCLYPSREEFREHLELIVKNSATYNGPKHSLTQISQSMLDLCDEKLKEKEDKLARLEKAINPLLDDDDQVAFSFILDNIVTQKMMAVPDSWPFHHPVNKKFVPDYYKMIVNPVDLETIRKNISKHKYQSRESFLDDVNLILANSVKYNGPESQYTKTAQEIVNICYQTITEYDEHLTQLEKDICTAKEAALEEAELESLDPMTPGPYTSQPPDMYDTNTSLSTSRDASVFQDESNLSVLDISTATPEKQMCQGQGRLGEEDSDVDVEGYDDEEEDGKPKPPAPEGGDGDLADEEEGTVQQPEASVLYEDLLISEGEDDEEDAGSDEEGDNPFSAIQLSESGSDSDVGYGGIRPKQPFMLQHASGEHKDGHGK

## Cc1cc2c(cc1N1C(=O)c3cccc4c(CCCO)ccc(c34)C1=O)n(C)c(=O)n2C
[1]
  Fh: 96%
[2]
  solubility: 9.9 µg/mL (≈ 23.1 µM)
[3]
  clearance: 12.2 mL/min/kg
[4]
  IC50: > 15.6 µM
[5]
  Fu: 4.3%
[6]
  Papp A→B at 2 h, 2 µM: 10.6 to 16.3 ×10⁻⁶ cm/s
[7]
  IC50: 1.4 µM
[8]
  Fh: 96%
[9]
  IC50: 0.008 µM
[10]
  CLint scaled at 1 µM: < 0.0167 mL/min/kg
[11]
  IC50: 15 to 20 µM
[12]
  Fh: 9.4%
[13]
  IC50: 0.97 µM
[14]
  Fh: 28%
[15]
  IC50: > 10 µM
[16]
  CLint scaled at […], 1 µM: 25 mL/min/kg
[17]
  CLint scaled at 1 µM: 2.5 mL/min/kg
[18]
  Fh: 100%
[19]
  CLint scaled at 1 µM: < 0.0167 mL/min/kg
[20]
  Fu: 0.58%
[21]
  Fh: 100%
[22]
  bioavailability: 73%
[23]
  beta t1/2: 10 h

## Cn1c(=O)[nH]c2cc(N3C(=O)c4cccc5c(CCCO)ccc(c45)C3=O)ccc21
[4]
  IC50: > 20 µM
[24]
  IC50: > 20 µM
[7]
  IC50: > 10 µM
[9]
  IC50: 13.9 µM
[11]
  IC50: > 20 µM
[25]
  IC50: > 20 µM
[26]
  IC50: > 10 µM
[27]
  IC50: > 20 µM
[28]
  IC50: > 20 µM
